Results published in ChEMBL document CHEMBL5096187, “Efficient Synthesis and Bioevaluation of Novel Dual Tubulin/Histone Deacetylase 3 Inhibitors as Potential Anticancer Agents” (J Med Chem, 2021).
Calls of active or inactive are those of the source. The calls are words filed in the database; no cut-off is given here.

Columns and labels:
B16-F10 [1] = experiment: Inhibition of cell migration in mouse B16-F10 cells assessed as reduction in wound area ratio measured at 100 nM incubated for 24 hrs by wound healing assay; type: functional; parameters: scale not given: the % may be the effect or the level left
Method in brief: (§1)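 Confluent B16-F10 monolayers, seeded overnight, were scratched with a pipette tip and washed to remove debris. Cells were then treated, and phase-contrast images were taken at 0 and 24 h. Migration distance or wound area measured manually against DMSO control; n = 3.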

B16-F10 [2] = experiment: Inhibition of cell migration in mouse B16-F10 cells assessed as reduction in wound area ratio measured at 25 nM incubated for 24 hrs by wound healing assay; type: functional; parameters: scale not given: the % may be the effect or the level left; method in brief: as §1
Tubulin (Sus scrofa) [3] = molecular target: T1, Tubulin (Sus scrofa) (UniProt P02554+P02550); experiment: Inhibition of pig brain tubulin polymerization at 10 uM measured after 20 mins by spectrometric method relative to control
T1 sequence (P02550 whole entry, looked up): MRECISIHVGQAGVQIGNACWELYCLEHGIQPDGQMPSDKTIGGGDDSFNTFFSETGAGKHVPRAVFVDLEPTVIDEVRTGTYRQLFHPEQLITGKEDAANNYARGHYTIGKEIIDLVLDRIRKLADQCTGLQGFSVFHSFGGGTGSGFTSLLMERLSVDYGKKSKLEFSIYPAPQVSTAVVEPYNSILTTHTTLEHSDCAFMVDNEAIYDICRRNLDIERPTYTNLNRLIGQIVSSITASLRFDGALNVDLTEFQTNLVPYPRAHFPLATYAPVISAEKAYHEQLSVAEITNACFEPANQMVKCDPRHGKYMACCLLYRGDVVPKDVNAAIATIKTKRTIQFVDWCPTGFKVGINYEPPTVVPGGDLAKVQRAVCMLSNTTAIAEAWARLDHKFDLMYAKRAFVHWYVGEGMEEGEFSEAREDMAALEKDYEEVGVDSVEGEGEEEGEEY
T1 sequence (P02554 whole entry, looked up): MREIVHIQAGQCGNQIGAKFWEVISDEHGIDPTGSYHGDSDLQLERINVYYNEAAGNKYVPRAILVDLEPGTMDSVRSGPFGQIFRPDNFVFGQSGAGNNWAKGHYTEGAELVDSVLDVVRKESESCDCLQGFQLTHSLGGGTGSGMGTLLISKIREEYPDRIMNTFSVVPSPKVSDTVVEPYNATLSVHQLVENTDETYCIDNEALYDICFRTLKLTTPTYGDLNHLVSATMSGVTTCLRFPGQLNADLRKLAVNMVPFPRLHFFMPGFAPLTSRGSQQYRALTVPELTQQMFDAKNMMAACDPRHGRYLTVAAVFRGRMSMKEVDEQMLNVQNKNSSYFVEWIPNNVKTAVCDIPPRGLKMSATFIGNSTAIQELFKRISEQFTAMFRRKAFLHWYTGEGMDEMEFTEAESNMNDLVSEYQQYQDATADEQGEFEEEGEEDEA
Method in brief: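 Pig brain tubulin was purified by three assembly/disassembly cycles and then phosphocellulose chromatography. Compound at 10 μM in PEM buffer with 1 mM GTP and 5% glycerol at 37 °C. Polymerization followed at 340 nm; inhibition taken at 20 min versus vehicle control.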

B16-F10 [4] = experiment: Induction of apoptosis in mouse B16-F10 cells assessed as early apoptotic cells at 25 nM incubated for 48 hrs by Annexin V-FITC/PI analysis (reference value: 1.68 %); type: functional
B16-F10 [5] = experiment: Inhibition of colony formation in mouse B16-F10 cells assessed as reduction in number of colonies incubated for 24 hrs; type: functional, cell-based; settings: dose 25-100 nM, DDE = dose-dependent effect
Method in brief: (§2)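 1000 B16-F10 cells seeded and cultured 24 h at 37 °C, then exposed to compound for 24 h. Medium was then replaced and cells grown 10–14 days. Colonies fixed with 4% paraformaldehyde for 30 min, stained with 0.1% crystal violet for 15 min, and counted; n = 3 versus DMSO.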

[6] = Antiproliferative activity against human YCC-11 cells assessed as inhibition of cell viability; type: functional, cell-based
Tubulin (Sus scrofa) [7] = molecular target: T1, Tubulin (Sus scrofa); experiment: Inhibition of pig brain tubulin polymerization in mouse B16-F10 cells assessed as disruption of microtubule network at 100 nM measured for 6 hrs by immunofluorescence assay; type: cell-based
Method in brief: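 B16-F10 cells on glass coverslips exposed 6 h to test agent or 0.1% DMSO vehicle, fixed in 4% paraformaldehyde, permeabilized with 0.2% Triton X-100 in PBS, blocked 30 min with goat serum, then anti-β-tubulin monoclonal 1 h at 37 °C, fluorescent secondary and DAPI nuclear stain. Microtubule network judged by fluorescence or confocal microscopy.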

B16-F10 [8] = experiment: Inhibition of colony formation in mouse B16-F10 cells assessed as reduction in number of colonies at 100 nM incubated for 24 hrs; type: functional, cell-based; method in brief: as §2
B16-F10 [9] = experiment: Induction of apoptosis in mouse B16-F10 cells assessed as viable cells at 100 nM incubated for 48 hrs by Annexin V-FITC/PI analysis (reference value: 98.3 %); type: functional; settings: read-out: Activity
[10] = Nephrotoxicity in C57BL/6 mouse assessed as effect on urea level in serum; type: toxicity; settings: in vivo
Tubulin (Sus scrofa) [11] = molecular target: T1, Tubulin (Sus scrofa); experiment: Inhibition of pig brain tubulin polymerization measured after 20 mins by spectrometric method; settings: dose 0.8-25 µM, DDE = dose-dependent effect
Method in brief: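 Tubulin purified from pig brain microtubule protein (three assembly/disassembly cycles, then phosphocellulose chromatography). Tubulin mixed with compound in PEM buffer (100 mM PIPES, 1 mM MgCl₂, 1 mM EGTA) plus 1 mM GTP and 5% glycerol. Polymerization followed at 340 nm, 37 °C. Inhibition versus vehicle at 20 min; plateau absorbance used.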

B16-F10 [12] = experiment: Induction of apoptosis in mouse B16-F10 cells assessed as necrotic cells at 25 nM incubated for 48 hrs by Annexin V-FITC/PI analysis (reference value: 0.012 %); type: functional
Tubulin = Tubulin (Sus scrofa, UniProt P02554+P02550); experiment: Inhibition of pig brain tubulin polymerization by spectrometric method
Method in brief: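 Phosphocellulose-purified pig brain tubulin mixed with graded compound concentrations in PEM buffer (100 mM PIPES, 1 mM MgCl2, 1 mM EGTA) plus 1 mM GTP and 5% glycerol. Absorbance at 340 nm and 37 °C; plateau absorbance used to calculate IC50.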

[13] = Hepatotoxicity in C57BL/6 mouse assessed as effect on ALB level in serum; type: toxicity
B16-F10 [14] = experiment: Induction of cell cycle arrest in mouse B16-F10 cells assessed as accumulation of cells in G2/M phase at 25 nM measured after 48 hrs by PI/RNaseA staining based flow cytometry analysis (Rvb= 5.76%); type: functional
B16-F10 [15] = experiment: Induction of apoptosis in mouse B16-F10 cells assessed as early apoptotic cells at 50 nM incubated for 48 hrs by Annexin V-FITC/PI analysis (reference value: 1.68 %); type: functional
B16-F10 [16] = experiment: Induction of apoptosis in mouse B16-F10 cells assessed as viable cells at 50 nM incubated for 48 hrs by Annexin V-FITC/PI analysis (reference value: 98.3 %); type: functional; settings: read-out: Activity
[17] = Toxicity in C57BL/6 mouse allografted with mouse B16-F10 cells assessed as body weight loss at 10 mg/kg, ip administered for 14 days; settings: in vivo, 336 h
[18] = Antiproliferative activity against human YCC3/7 cells assessed as inhibition of cell viability; type: functional, cell-based
HCT-116 = experiment: Antiproliferative activity against human HCT-116 cells assessed as inhibition of cell viability measured for 48 hrs by microplate reader based MTT assay; type: functional; settings: HCT-116, 48 h
Method in brief: (§3)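 Cells grown in RPMI-1640 with 10% FBS and seeded at 5000 cells/well. After overnight attachment, compound was added in medium with 0.1% DMSO for 48 h at 37 °C. Read-out was MTT for HCT-116, B16-F10 and A549, and CCK-8 for Jurkat (0.5 mg/mL, 4 h), with absorbance at 570 nm. IC50 from nonlinear regression; at least three independent experiments.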

B16-F10 [19] = experiment: Antiproliferative activity against mouse B16-F10 cells assessed as inhibition of cell viability measured for 48 hrs by microplate reader based MTT assay; type: functional; settings: B16-F10, 48 h; method in brief: as §3
B16-F10 [20] = experiment: Induction of apoptosis in mouse B16-F10 cells assessed as viable cells at 25 nM incubated for 48 hrs by Annexin V-FITC/PI analysis (reference value: 98.3 %); type: functional; settings: read-out: Activity
B16-F10 [21] = experiment: Induction of apoptosis in mouse B16-F10 cells assessed as early apoptotic cells at 100 nM incubated for 48 hrs by Annexin V-FITC/PI analysis (reference value: 1.68 %); type: functional
[22] = In vivo inhibition of HDAC in tumor of mouse B16-F10 cells xenografted in C57BL/6 mouse assessed as increase in acetylated histone-H3 expression by […] immunohistochemistry method; type: functional; parameters: scale not given: the % may be the effect or the level left
Method in brief: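 Tumors from the 14-day i.p. B16-F10 study were formalin-fixed and paraffin-embedded. Sections were deparaffinized, treated with 3% H2O2, and antigen-retrieved at pH 9 and 80 °C overnight. Blocked with milk, incubated with anti-Ac-H3 at 4 °C overnight, then IgG secondary and hematoxylin counterstain. Ac-H3-positive ratio quantified from images.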

- inhibition (Tubulin (Sus scrofa) [3]): 70%
- inhibition (Tubulin (Sus scrofa) [7]): Active
- inhibition (Tubulin (Sus scrofa) [11]): Dde
- IC50 (Tubulin): 12200 nM
- IC50 (HCT-116): 50 nM
- IC50 (B16-F10 [19]): 70 nM
Compound: COc1cc(C(=O)c2csc(-c3ccc(NC(=O)CCCC(=O)Nc4ccccc4N)cc3)n2)cc(OC)c1OC
- Activity (B16-F10 [1]): 7.18%
- Activity (B16-F10 [2]): 27.32%
- Activity (B16-F10 [4]): 10.9%
- Activity (B16-F10 [5]): Dde
- IC50 [6]: 300 nM
- Activity (B16-F10 [8]): Active
- viability at 0.1 µM (B16-F10 [9]): 31.6%
- Activity [10]: Non-Toxic
- Activity (B16-F10 [12]): 0%
- Activity [13]: Non-Toxic
- Activity (B16-F10 [14]): 15.98%
- Activity (B16-F10 [15]): 7.09%
- viability at 0.05 µM (B16-F10 [16]): 58.9%
- Activity [17]: Non-Toxic
- IC50 [18]: 560 nM
- viability at 0.025 µM (B16-F10 [20]): 89.1%
- Activity (B16-F10 [21]): 5.83%
- Activity [22]: 36.7%
